Laboratory results published in article PMC6392825 (ChemistryOpen, 2019).
Values after ≈ are worked out from the molar mass of the structure shown.

Assays:
[1] = Water solubility, shake flask method, 0.1 M phosphate buffer pH 6.8; assay type: physicochemical; conditions: 37 °C, pH 6.8, aqueous buffer, thermodynamic from solid
[2] = Chemical antioxidant capacity, FRAP assay
[3] = tested on: HepG2; assay: Cytotoxicity, mitochondrial activity; assay type: cell-based; conditions: Homo sapiens, HepG2, 72 h, read-out: IC50 MTT
How it was run: (§1)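 Seeded at 20000 cells/well in DMEM and grown 24 h at 37 °C, 10% CO2. Medium was then replaced with serum-free medium holding test compound (25 mM DMSO stock) at various concentrations for 72 h, in triplicate; doxorubicin was the positive control. MTT (5 mg/mL stock in PBS) added for 2 h, formazan dissolved in DMSO, A570. IC50 derived from % surviving cells, reported as mean ± SD combined with SRB data.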

[4] = tested on: HT‐29; assay: Cytotoxicity, mitochondrial activity; assay type: cell-based; conditions: Homo sapiens, HT-29, 72 h, read-out: IC50 MTT
How it was run: as §1

[5] = tested on: Caco‐2; assay: Cytotoxicity, mitochondrial activity; assay type: cell-based; conditions: Homo sapiens, Caco-2, 72 h, read-out: IC50 MTT
How it was run: as §1

[6] = tested on: EA.hy926; assay: Cytotoxicity, mitochondrial activity; assay type: cell-based; conditions: Homo sapiens, EA.hy 926, 72 h, read-out: IC50 MTT
How it was run: as §1

[7] = tested on: HepG2; assay: Cell growth inhibition, protein content; assay type: cell-based; conditions: Homo sapiens, HepG2, 72 h, read-out: IC50 SRB
How it was run: (§2)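 Cell lines from ATCC, grown in DMEM+glutamax with 1% NEAA, 1% P/S and 10% FBS at 37 °C, 10% CO2. Seeded at 20000 cells/well for 24 h, then exposed to test compound (25 mM DMSO stock) for three days. Fixed with cold TCA for 1 h at 4 °C, stained 30 min with 0.4% SRB in 1% acetic acid, dissolved in 10 mM Tris, A490. Triplicate; IC50 given as mean ± SD combined with MTT data (n ≥ 3).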

[8] = tested on: HT‐29; assay: Cell growth inhibition, protein content; assay type: cell-based; conditions: Homo sapiens, HT-29, 72 h, read-out: IC50 SRB
How it was run: as §2

[9] = tested on: Caco‐2; assay: Cell growth inhibition, protein content; assay type: cell-based; conditions: Homo sapiens, Caco-2, 72 h, read-out: IC50 SRB
How it was run: as §2

[10] = tested on: EA.hy926; assay: Cell growth inhibition, protein content; assay type: cell-based; conditions: Homo sapiens, EA.hy 926, 72 h, read-out: IC50 SRB
How it was run: as §2

[11] = tested on: HepG2; assay: Intracellular ROS assay; assay type: cell-based; conditions: for change of intracellular ROS in words: HepG2, vs untreated control, 10 and 1 μM; for activity at 1 µM / activity at 10 µM: Homo sapiens, HepG2, read-out: Intracellular ROS, percentage compared to the untreated control cells (ROS/SRB)
How it was run: (§3)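 Cells seeded at 20000/well and grown 24 h at 37 °C, 10% CO2, then treated with test compound at 10 and 1 μM in serum-free medium. NAC and doxorubicin served as controls. After a PBS wash, cells were loaded with 20 μM DCFH-DA for 30 min, washed, and held 1 h in phenol red-free DMEM. Fluorescence read at ex 485/em 535 nm and normalized to SRB in the same well. Reported as % of untreated control, n ≥ 3, two-tailed t-test with unequal variances.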

[12] = tested on: HT‐29; assay: Intracellular ROS assay; assay type: cell-based; conditions: for activity at 1 µM / activity at 10 µM: Homo sapiens, HT-29, read-out: Intracellular ROS, percentage compared to the untreated control cells (ROS/SRB); for change of intracellular ROS in words: HT‐29, vs untreated control, 10 and 1 μM
How it was run: as §3

[13] = tested on: Caco‐2; assay: Intracellular ROS assay; assay type: cell-based; conditions: for activity at 1 µM / activity at 10 µM: Homo sapiens, Caco-2, read-out: Intracellular ROS, percentage compared to the untreated control cells (ROS/SRB)
How it was run: as §3

[14] = tested on: EA.hy926; assay: Intracellular ROS assay; assay type: cell-based; conditions: for activity at 1 µM / activity at 10 µM: Homo sapiens, EA.hy 926, read-out: Intracellular ROS, percentage compared to the untreated control cells (ROS/SRB); for change of intracellular ROS in words: EA.hy926, vs untreated control, 10 and 1 μM
How it was run: as §3

[15] = tested on: HepG2, HT‐29, Caco‐2 and EA.hy926; assay: Antiproliferative activity, MTT and SRB assays taken together; assay type: cell-based
[16] = tested on: CHO‐K1; assay: Intracellular ROS assay; assay type: cell-based, Chinese hamster; conditions: CHO‐K1, vs untreated control, 10 and 1 μM
How it was run: as §3

Row | SMILES | solubility at 90 min [1] | solubility at 24 h [1] | FRAP (Trolox equivalent per μM) [2] | FRAP (curcumin equivalent per μM) [2] | IC50 [3] | IC50 [4] | IC50 [5] | IC50 [6] | IC50 [7] | IC50 [8] | IC50 [9] | IC50 [10] | change of intracellular ROS in words [11] | activity at 10 µM [11] | activity at 1 µM [12] | activity at 10 µM [12] | activity at 1 µM [13] | activity at 10 µM [13] | activity at 1 µM [14] | activity at 10 µM [14] | also measured
1 | COc1cc(/C=C/C(=O)/C=C(O)/C=C/c2ccncc2)ccc1O [3 c, (1E,4Z,6E)‐5‐Hydroxy‐1‐(4‐hydroxy‐3‐methoxyphenyl)‐7‐(pyridin‐4‐yl)hepta‐1,4,6‐triene‐3‐one] | 9 ± 0.6 µM (≈ 2.91 µg/mL) | 12.8 ± 1.1 µM (≈ 4.14 µg/mL) | 0.56 Trolox equivalent per μM | 0.54 curcumin equivalent per μM | 3.2 ± 0.8 µM | 4.9 ± 0.3 µM | 7.1 ± 0.4 µM | 6.1 ± 0.1 µM | 9.8 ± 0.6 µM | 48.8 ± 1.8 µM | 12 ± 0.7 µM | 3.7 ± 0.2 µM | significantly increased ROS production | 128 ± 4.4% | 93.4 ± 6.4% | 99.8 ± 11.4% | 89.8 ± 3.6% | 99.7 ± 1% | 100 ± 6.9% | 95.7 ± 3.5% | antioxidant activity in words, FRAP [2]: comparable to ascorbic acid; activity at 1 µM [11]: 104 ± 13.1%; antiproliferative activity / cell growth inhibition in words [15]: comparable activity to the commercial doxorubicin drug
2 | COc1cc(/C=C/C(=O)/C=C(O)/C=C/c2ccc[nH]2)ccc1O [3 f, (1E,4Z,6E)‐5‐Hydroxy‐1‐(4‐hydroxy‐3‐methoxyphenyl)‐7‐(1H‐pyrrol‐2‐yl)hepta‐1,4,6‐trien‐3‐one] | 20.9 ± 1.7 µM (≈ 6.51 µg/mL) | 18.3 ± 0.4 µM (≈ 5.7 µg/mL) | 0.56 Trolox equivalent per μM | 0.54 curcumin equivalent per μM | 31.7 ± 0.6 µM | 33.9 ± 0.4 µM | 17.1 ± 0.4 µM | 45.6 ± 0.9 µM | 7.1 ± 0.2 µM | 36.1 ± 2.3 µM | 15.9 ± 2 µM | 33.8 ± 1.4 µM | significantly increased ROS production | 216 ± 13.7% | 117 ± 10.5% | 109 ± 2.6% | 125 ± 3.5% | 147 ± 12% | 125 ± 9.7% | 132 ± 12.7% | antioxidant activity in words, FRAP [2]: comparable to ascorbic acid; activity at 1 µM [11]: 98.9 ± 2.9%; change of intracellular ROS in words [12]: higher ROS signal; change of intracellular ROS in words [16]: significantly increased ROS
3 | COc1cc(/C=C/c2cc(/C=C/c3ccncc3)[nH]n2)ccc1O [4 b, 2‐Methoxy‐4‐{(E)‐2‐[5‐((E)‐2‐(pyridin‐4‐yl)vinyl)‐1H‐pyrazol‐3‐yl]vinyl}phenol] | 16.8 ± 1.6 µM (≈ 5.37 µg/mL) | 12.8 ± 1.4 µM (≈ 4.09 µg/mL) | 0.43 Trolox equivalent per μM | 0.42 curcumin equivalent per μM | 56.7 ± 0.5 µM | 49 ± 0.7 µM | 39.3 ± 1.2 µM | 35.7 ± 0.1 µM | 54.6 ± 0.3 µM | 47.4 ± 0.2 µM | 46.5 ± 0.5 µM | 51.8 ± 0.3 µM | significantly increased ROS production | 123 ± 11.4% | 111 ± 16.2% | 114 ± 12.3% | 106 ± 4.6% | 94.3 ± 6.7% | 86.9 ± 1.6% | 80.6 ± 6.8% | activity at 1 µM [11]: 135 ± 14.1%; change of intracellular ROS in words [14]: decreased intracellular ROS; change of intracellular ROS in words [16]: significantly increased ROS
4 | COc1cc(/C=C/c2cc(/C=C/c3cccc4cnccc34)[nH]n2)ccc1O [4 c, 2‐Methoxy‐4‐{(E)‐2‐[5‐((E)‐2‐(isoquinolin‐5‐yl)vinyl)‐1H‐pyrazol‐3‐yl]vinyl}phenol] | 6.4 ± 0.2 µM (≈ 2.36 µg/mL) | 7 ± 0.2 µM (≈ 2.59 µg/mL) | 0.15 Trolox equivalent per μM | 0.14 curcumin equivalent per μM | 6.7 ± 0.4 µM | 37.7 ± 1.3 µM | 58.7 ± 2 µM | 38.8 ± 0.4 µM | 28.3 ± 4.7 µM | > 75 µM | 60.3 ± 3.5 µM | > 75 µM | significantly decreased ROS signal | 88 ± 10.6% | 94.4 ± 3.4% | 86.4 ± 8.2% | 108 ± 18.6% | 102 ± 17.3% | 89.9 ± 2.5% | 99.2 ± 5% | activity at 1 µM [11]: 74.7 ± 2.9%; antiproliferative activity / cell growth inhibition in words [15]: comparable activity to the commercial doxorubicin drug
5 | C(=C\c1c[nH]c2ccccc12)/c1cc(/C=C/c2cccs2)[nH]n1 [4 d, 3‐{(E)‐2‐[5‐((E)‐2‐(thiophen‐2‐yl)vinyl)‐1H‐pyrazol‐3‐yl]vinyl}‐1H‐indole] | 13.7 ± 0.5 µM (≈ 4.35 µg/mL) | 11.7 ± 2.3 µM (≈ 3.71 µg/mL) | 0.33 Trolox equivalent per μM | 0.32 curcumin equivalent per μM | 34.9 ± 0.8 µM | 4.2 ± 0.4 µM | 19.6 ± 4 µM | 6 ± 0.9 µM | 49.5 ± 2.1 µM | 9.7 ± 0.5 µM | 21.1 ± 0.3 µM | 9.5 ± 0.4 µM | significantly increased ROS production | 985 ± 78.2% | 463 ± 42.7% | 384 ± 47.5% | 458 ± 97.5% | 382 ± 62.6% | 483.9 ± 1.4% | 402 ± 23.4% | change of intracellular ROS in words [12]: higher ROS signal; change of intracellular ROS in words ([13]; Caco‐2, vs untreated control, 10 and 1 μM): significantly increased ROS production; change of intracellular ROS in words [14]: significantly increased ROS production; change of intracellular ROS in words [16]: significantly increased ROS
